Laboratory results published in ChEMBL document CHEMBL3397016, “SAR-studies of γ-secretase modulators with PPARγ-agonistic and 5-lipoxygenase-inhibitory activity for Alzheimer's disease” (Bioorg Med Chem Lett, 2015).
The source made the active and inactive calls. No cut-off for these calls is given here.

Key:
[1] = target: T1, Peroxisome proliferator-activated receptor gamma (Homo sapiens) (UniProt P37231); test: Activation of human PPARgamma ligand binding domain expressed in COS7 cells at 6 uM by dual luciferase reporter gene assay; assay type: cell-based; conditions: COS-7
T1 sequence (whole entry): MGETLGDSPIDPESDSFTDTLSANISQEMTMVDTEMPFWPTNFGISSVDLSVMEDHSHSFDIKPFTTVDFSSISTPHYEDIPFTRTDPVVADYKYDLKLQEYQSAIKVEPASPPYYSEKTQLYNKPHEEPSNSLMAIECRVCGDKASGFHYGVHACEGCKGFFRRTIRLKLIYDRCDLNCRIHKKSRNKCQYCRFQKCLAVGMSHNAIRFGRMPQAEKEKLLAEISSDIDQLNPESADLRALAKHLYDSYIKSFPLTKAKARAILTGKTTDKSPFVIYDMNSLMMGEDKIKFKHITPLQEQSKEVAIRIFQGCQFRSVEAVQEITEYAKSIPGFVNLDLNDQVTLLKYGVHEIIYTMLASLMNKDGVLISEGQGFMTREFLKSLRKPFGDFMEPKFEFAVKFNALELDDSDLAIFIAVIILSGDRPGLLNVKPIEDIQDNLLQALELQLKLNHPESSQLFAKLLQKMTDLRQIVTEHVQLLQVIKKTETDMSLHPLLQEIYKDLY

[2] = target: T2, Prostaglandin G/H synthase 2 (Homo sapiens) (UniProt P35354); test: Inhibition of human recombinant COX2-mediated 12-HHT formation assessed as remaining activity at 10 uM preincubated for 5 mins before arachidonic acid addition by HPLC analysis
T2 sequence (whole entry): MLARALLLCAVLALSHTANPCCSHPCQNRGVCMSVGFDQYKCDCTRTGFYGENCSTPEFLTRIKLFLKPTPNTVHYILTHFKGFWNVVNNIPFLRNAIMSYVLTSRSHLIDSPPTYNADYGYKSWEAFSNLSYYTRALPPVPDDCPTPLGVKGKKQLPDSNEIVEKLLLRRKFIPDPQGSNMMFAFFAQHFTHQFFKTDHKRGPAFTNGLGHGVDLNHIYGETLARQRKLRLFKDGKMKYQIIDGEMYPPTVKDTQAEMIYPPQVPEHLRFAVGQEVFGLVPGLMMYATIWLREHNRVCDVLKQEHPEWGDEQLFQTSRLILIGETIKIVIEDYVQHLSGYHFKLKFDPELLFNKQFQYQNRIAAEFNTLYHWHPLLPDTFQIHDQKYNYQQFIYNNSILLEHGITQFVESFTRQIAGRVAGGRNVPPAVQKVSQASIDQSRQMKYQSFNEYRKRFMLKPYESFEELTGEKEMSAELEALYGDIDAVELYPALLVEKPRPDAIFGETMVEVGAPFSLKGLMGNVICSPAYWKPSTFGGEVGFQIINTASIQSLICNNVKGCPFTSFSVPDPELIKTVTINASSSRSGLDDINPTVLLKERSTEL
Summary of the method: (§1)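 Cell-free enzyme assays. Data given either as IC50 or as remaining enzyme activity at 10 µM test concentration.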

[3] = target: T3, Prostaglandin G/H synthase 1 (Ovis aries, UniProt P05979); test: Inhibition of ovine COX1-mediated 12-HHT formation preincubated for 5 mins before arachidonic acid addition by HPLC analysis; summary of the method: as §1
T3 sequence (P05979 whole entry): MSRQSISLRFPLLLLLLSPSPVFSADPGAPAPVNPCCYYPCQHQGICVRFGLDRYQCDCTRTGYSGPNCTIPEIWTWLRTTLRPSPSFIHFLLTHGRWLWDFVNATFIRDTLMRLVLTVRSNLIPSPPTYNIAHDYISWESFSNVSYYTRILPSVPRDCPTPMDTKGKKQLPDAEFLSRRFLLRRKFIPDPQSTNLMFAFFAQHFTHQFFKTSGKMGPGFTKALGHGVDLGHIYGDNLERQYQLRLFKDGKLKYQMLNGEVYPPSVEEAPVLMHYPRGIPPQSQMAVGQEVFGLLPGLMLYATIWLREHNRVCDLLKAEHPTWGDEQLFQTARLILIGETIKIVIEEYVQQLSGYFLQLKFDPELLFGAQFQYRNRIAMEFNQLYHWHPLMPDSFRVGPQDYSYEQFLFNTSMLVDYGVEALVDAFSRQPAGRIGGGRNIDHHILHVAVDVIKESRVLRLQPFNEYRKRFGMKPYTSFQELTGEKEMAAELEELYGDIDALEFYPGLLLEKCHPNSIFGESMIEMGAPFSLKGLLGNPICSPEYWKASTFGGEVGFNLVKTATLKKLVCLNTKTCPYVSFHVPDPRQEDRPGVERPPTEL

[4] = Cytotoxicity against human Jurkat cells assessed as reduction in cell viability up to 30 uM after 24 to 48 hrs by MTT assay; assay type: cell-based; conditions: read-out: INH
Prostaglandin E synthase = target: T4, Prostaglandin E synthase (Homo sapiens, UniProt O14684); test: Inhibition of mPGES-1-mediated PGE2 formation in interleukin-1beta-stimulated human A549 microsomal membranes preincubated for 15 mins before PGH2 addition by RP-HPLC analysis
T4 sequence (O14684 whole entry): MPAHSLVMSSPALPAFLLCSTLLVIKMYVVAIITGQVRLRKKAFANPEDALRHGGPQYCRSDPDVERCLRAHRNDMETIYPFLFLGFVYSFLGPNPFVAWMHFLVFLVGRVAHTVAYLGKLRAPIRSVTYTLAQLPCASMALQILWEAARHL

[5] = target: T5, Prostaglandin G/H synthase 2 (Homo sapiens, UniProt P35354); test: Inhibition of human recombinant COX2-mediated 12-HHT formation preincubated for 5 mins before arachidonic acid addition by HPLC analysis; summary of the method: as §1
T5 sequence (P35354 whole entry): T2 sequence (whole entry)

[6] = target: T6, Prostaglandin G/H synthase 1 (Ovis aries) (UniProt P05979); test: Inhibition of ovine COX1-mediated 12-HHT formation assessed as remaining activity at 10 uM preincubated for 5 mins before arachidonic acid addition by HPLC analysis; summary of the method: as §1
T6 sequence (whole entry): T3 sequence (P05979 whole entry)

Presenilin-1 [7] = target: T7, Presenilin-1 (Homo sapiens, UniProt P49768); test: Activation of wild-type human presenilin-1 stably overexpressed in CHO cells co-expressing wild-type human amyloid precursor protein assessed as amyloid beta 38 formation after 24 hrs by ELISA; assay type: cell-based
[8] = target: T8, Polyunsaturated fatty acid 5-lipoxygenase (Homo sapiens, UniProt P09917); test: Inhibition of 5-LO in human PMNL assessed as reduction in 5-LO product formation pre-incubated for 15 mins before addition of arachidonic acid substrate by HPLC analysis; conditions: read-out: IC50
T8 sequence (P09917 whole entry): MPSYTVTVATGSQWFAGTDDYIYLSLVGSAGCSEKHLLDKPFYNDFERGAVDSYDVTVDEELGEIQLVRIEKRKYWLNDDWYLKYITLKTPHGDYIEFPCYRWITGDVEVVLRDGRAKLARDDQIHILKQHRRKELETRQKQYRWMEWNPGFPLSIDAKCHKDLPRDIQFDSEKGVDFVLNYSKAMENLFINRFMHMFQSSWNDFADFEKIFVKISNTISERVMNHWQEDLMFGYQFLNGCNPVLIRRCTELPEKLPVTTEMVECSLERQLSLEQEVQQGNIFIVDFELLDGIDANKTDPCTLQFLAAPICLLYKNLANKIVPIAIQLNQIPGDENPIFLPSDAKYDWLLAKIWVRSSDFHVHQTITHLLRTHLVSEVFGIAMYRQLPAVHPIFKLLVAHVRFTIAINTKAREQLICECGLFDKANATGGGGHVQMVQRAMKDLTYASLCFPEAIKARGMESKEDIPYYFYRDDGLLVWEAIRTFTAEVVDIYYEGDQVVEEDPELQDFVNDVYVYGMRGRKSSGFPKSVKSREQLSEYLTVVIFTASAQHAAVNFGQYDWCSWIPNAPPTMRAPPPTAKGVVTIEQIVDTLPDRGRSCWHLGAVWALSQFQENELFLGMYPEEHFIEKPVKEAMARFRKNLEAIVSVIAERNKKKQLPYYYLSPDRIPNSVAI

[9] = target: T1, Peroxisome proliferator-activated receptor gamma (Homo sapiens); test: Activation of human PPARgamma ligand binding domain expressed in COS7 cells at 3 uM by dual luciferase reporter gene assay; assay type: cell-based; conditions: COS-7
Presenilin-1 [10] = target: T7, Presenilin-1; test: Inhibition of wild-type human presenilin-1 stably overexpressed in CHO cells co-expressing wild-type human amyloid precursor protein assessed as inhibition of amyloid beta 42 formation after 24 hrs by ELISA; assay type: cell-based
[11] = target: T1, Peroxisome proliferator-activated receptor gamma (Homo sapiens); test: Activation of human PPARgamma ligand binding domain expressed in COS7 cells by dual luciferase reporter gene assay relative to 1 uM pioglitazone; assay type: cell-based; conditions: COS-7
[12] = target: T9, Peroxisome proliferator-activated receptor gamma (Homo sapiens, UniProt P37231); test: Activation of human PPARgamma ligand binding domain expressed in COS7 cells by dual luciferase reporter gene assay; assay type: cell-based, COS-7; conditions: cos-7
T9 sequence (P37231 whole entry): T1 sequence (whole entry)

[13] = target: NOTCH-1 signaling (Neurogenic locus notch homolog protein 1) (Homo sapiens, UniProt P46531); test: Inhibition of NOTCH-1 signaling (unknown origin) expressed in CHO cells at 0.5 uM after 24 hrs by dual luciferase reporter gene assay; assay type: cell-based; conditions: CHO cells expressing NOTCH-1
Sequence of NOTCH-1 signaling (Neurogenic locus notch homolog protein 1) (P46531 whole entry): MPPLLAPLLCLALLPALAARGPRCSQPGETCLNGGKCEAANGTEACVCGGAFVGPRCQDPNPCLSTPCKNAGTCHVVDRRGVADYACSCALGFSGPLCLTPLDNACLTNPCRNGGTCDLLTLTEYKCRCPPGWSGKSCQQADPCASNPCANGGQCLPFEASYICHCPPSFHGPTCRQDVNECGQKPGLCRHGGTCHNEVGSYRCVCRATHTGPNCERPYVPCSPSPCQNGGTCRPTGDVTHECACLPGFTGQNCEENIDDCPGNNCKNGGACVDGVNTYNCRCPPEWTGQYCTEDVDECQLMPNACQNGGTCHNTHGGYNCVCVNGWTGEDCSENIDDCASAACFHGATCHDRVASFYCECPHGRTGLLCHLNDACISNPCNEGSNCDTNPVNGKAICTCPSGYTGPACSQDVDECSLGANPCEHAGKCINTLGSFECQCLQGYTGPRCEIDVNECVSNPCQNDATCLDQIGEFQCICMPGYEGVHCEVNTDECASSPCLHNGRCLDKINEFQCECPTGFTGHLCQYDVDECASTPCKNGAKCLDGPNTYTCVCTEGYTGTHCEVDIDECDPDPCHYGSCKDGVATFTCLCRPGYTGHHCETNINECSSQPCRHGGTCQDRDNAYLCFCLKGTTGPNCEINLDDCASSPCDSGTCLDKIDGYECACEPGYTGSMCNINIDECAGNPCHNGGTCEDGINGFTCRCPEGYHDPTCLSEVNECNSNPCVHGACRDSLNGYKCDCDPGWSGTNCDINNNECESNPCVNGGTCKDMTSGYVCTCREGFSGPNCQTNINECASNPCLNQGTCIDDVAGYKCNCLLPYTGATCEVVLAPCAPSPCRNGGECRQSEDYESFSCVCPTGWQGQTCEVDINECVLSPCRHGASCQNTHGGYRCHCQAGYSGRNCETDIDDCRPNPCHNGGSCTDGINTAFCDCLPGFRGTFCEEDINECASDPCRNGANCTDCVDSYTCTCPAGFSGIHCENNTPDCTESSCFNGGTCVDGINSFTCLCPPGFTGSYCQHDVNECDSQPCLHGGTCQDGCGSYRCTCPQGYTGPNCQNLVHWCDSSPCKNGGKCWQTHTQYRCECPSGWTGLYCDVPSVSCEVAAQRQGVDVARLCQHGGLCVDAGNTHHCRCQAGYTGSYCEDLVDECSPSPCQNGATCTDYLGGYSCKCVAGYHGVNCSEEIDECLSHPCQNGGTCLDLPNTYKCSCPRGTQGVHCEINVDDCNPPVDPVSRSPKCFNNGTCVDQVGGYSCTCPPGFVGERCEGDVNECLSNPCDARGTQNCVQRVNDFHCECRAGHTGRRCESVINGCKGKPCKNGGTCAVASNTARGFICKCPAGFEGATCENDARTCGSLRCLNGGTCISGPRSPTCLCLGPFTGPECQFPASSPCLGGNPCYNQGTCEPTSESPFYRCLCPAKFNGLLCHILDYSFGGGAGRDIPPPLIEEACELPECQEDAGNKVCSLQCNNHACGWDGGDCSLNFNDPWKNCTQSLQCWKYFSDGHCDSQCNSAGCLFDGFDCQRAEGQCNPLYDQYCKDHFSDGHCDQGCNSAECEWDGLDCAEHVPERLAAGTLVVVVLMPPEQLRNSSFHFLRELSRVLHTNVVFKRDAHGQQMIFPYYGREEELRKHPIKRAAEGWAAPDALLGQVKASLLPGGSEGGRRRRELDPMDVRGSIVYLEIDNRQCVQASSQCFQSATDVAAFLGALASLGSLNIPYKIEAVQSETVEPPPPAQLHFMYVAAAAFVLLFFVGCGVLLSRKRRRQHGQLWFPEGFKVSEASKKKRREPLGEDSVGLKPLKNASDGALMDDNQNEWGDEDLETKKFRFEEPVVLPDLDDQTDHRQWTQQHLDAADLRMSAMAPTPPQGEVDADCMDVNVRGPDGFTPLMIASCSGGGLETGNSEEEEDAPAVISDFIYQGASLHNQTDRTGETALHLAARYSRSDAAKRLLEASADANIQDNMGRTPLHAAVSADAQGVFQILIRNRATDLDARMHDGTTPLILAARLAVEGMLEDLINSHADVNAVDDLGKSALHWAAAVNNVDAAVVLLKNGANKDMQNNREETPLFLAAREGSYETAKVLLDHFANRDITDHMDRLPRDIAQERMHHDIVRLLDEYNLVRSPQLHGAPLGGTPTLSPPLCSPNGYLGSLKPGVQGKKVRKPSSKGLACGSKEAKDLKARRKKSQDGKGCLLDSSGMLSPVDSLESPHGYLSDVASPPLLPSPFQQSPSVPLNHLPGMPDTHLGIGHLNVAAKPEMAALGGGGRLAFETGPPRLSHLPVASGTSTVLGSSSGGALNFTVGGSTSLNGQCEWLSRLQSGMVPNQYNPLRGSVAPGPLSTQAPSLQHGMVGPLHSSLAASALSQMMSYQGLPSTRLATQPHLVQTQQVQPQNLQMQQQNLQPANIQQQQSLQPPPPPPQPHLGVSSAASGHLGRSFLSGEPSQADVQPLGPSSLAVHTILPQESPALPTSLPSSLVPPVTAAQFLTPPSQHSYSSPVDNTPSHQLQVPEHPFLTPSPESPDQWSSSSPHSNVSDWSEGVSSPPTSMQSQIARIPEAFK
Summary of the method: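 Dual luciferase Notch reporter read-out in CHO cells. Test compounds were run at 5–50 µM. The γ-secretase inhibitor LY-411575 was run at 0.5 µM as the reference treatment.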

Gamma-secretase = test: Inhibition of CHAPSO-solubilized gamma-secretase isolated from human SH-SY5Y P2 cell membranes assessed as reduction in Abeta(1 to 42) peptide generation from recombinant C100Flag substrate by electrochemiluminescence assay

Row | Compound | Activity [1] [%] | Activity [2] [%] | IC50 [3] [µM] | cytotoxicity [4] [%] | IC50 (Prostaglandin E synthase) [µM] | IC50 [5] [µM] | Activity [6] [%] | EC50 (Presenilin-1 [7]) [µM] | IC50 [8] [µM] | Activity [9] [%] | IC50 (Presenilin-1 [10]) [µM] | max activation [11] | EC50 [12] | inhibition at 24 h, 0.5 µM [13] [%] | IC50 (Gamma-secretase) [µM]
1 | CCCC/C(=C\c1cc(OCCc2ccc(C(F)(F)F)cc2)ccc1OCc1ccc(C(F)(F)F)cc1)C(=O)O | 72 | 72.2 | > 10 | > 50 | 3.1 | > 10 | 66.3 | 1.3 | 0.5 | 21 | 1.5 |  |  |  | 
2 | CCCC/C(=C\c1cc(OCc2cc3ccccc3s2)ccc1OCc1ccc(C(F)(F)F)cc1)C(=O)O |  | 91.7 | > 10 | > 50 | 9.2 | > 10 | 67.4 | 2.1 | 0.7 |  | 4.6 | inactive | Not Active |  | 
3 | C[C@H](NC(=O)[C@@H](O)c1cc(F)cc(F)c1)C(=O)N[C@@H]1C(=O)N(C)c2ccccc2-c2ccccc21 |  |  |  |  |  |  |  |  |  |  |  |  |  | > 75 | 
4 | C[C@@H](C(=O)O)c1ccc(-c2ccccc2)c(F)c1 [TARENFLURBIL] |  |  |  |  |  |  |  |  |  |  |  |  |  |  | 307
